# Measurements as given in ChEMBL document CHEMBL2390886, “Guaifenesin derivatives promote neurite outgrowth and protect diabetic mice from neuropathy” (J Med Chem, 2013).
# The source made the active and inactive calls. The rule behind the calls is not given here.
# What was measured:
# DRG neuron [1] = test: Neuroprotective activity in Sprague-Dawley rat DRG neurons assessed as sprouting of neurites at 1 uM after 24 hrs by confocal microscopic analysis; assay type: functional
# Procedure, shortened: (§1)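 Dissociated DRG neurons from adult male Sprague−Dawley rats cultured in defined medium with compound for 24 h. DIC images by confocal microscopy. Total neurite length per cell scored with Weibel-grid morphometry as intersects per cell, compared with control neurons of the same preparation. n = 6 replicate cultures; mean ± SEM; one-way ANOVA with Tukey's test.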
# [2] = AUC (0 to t) in streptozotocin-induced C57BL/6J mouse diabetic neuropathy model at 10 mg/kg, po by LC-MS/MS analysis; assay type: ADME, organism-based; parameters: dose 10 mg/kg, route oral; conditions: in vivo
# Procedure, shortened: (§2)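 Single oral dose […] given to control and STZ-diabetic mice; plasma analysed by LC−MS/MS. Samples vortexed 2 min, centrifuged, organic layer dried under N2 at room temperature and reconstituted in 0.2% TFA in MeOH/water 20:80. Standards 20–100 000 nM in water; internal standard response variable, not used for quantification.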
# Mus musculus [3] = test: Toxicity in C57BL/6J mouse assessed as change in body weight at 10 to 100 mg/kg/day, po administered 6 days per week for 4 weeks (reference value: 26.7 +/- 0.4 g); assay type: organism-based; parameters: route oral; conditions: in vivo
# [4] = Cmax in C57BL/6J mouse at 10 mg/kg, po by LC-MS/MS analysis; assay type: ADME, organism-based; parameters: dose 10 mg/kg, route oral; conditions: in vivo; procedure, shortened: as §2
# Mus musculus [5] = test: Toxicity in C57BL/6J mouse sciatic nerve assessed as motor neuron conduction velocity at 10 to 100 mg/kg/day, po administered 6 days per week for 4 weeks (reference value: 35.6 +/- 1.1 m/s); assay type: organism-based; parameters: route oral; conditions: in vivo
# Mus musculus [6] = test: Antidiabetic activity in streptozotocin-induced C57BL/6J mouse diabetic neuropathy model assessed as effect on hyperglycemia at 10 to 100 mg/kg/day, po administered 6 days per week for 4 weeks; assay type: functional, organism-based
# Procedure, shortened: (§3)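 Type 1 diabetes induced in fasted mice by ip STZ 90 mg/kg in sterile citrate buffer on 2 consecutive days, confirmed 4 days later and at study end by tail-prick blood glucose (reflectance meter). Compound or vehicle (water) by oral gavage 6 days/week from diabetes onset for 4 weeks. Body weight, glucose, and sciatic MNCV recorded. MNCV taken at 37 °C under isoflurane, stimulating at sciatic notch and Achilles tendon (5 V, 0.05 ms square wave), recording in ipsilateral paw interosseus muscles. n = 10−12/group; mean ± SEM; one-way ANOVA with Dunnett's test.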
# Mus musculus [7] = test: Antidiabetic activity in streptozotocin-induced C57BL/6J mouse diabetic neuropathy model assessed as effect on weight loss at 10 to 100 mg/kg/day, po administered 6 days per week for 4 weeks; assay type: functional, organism-based; procedure, shortened: as §3
# Mus musculus [8] = test: Toxicity in C57BL/6J mouse assessed as unusual behavior at 10 to 100 mg/kg/day, po administered 6 days per week for 4 weeks; assay type: organism-based; parameters: route oral; conditions: in vivo
# [9] = Tmax in streptozotocin-induced C57BL/6J mouse diabetic neuropathy model at 10 mg/kg, po by LC-MS/MS analysis; assay type: ADME, organism-based; parameters: dose 10 mg/kg, route oral; conditions: in vivo; procedure, shortened: as §2
# DRG neuron [10] = test: Neuroprotective activity in Sprague-Dawley rat DRG neurons assessed as enhancement of neurite outgrowth at >10 nM after 24 hrs by confocal microscopic analysis; assay type: functional; procedure, shortened: as §1
# [11] = AUC (0 to t) in C57BL/6J mouse at 10 mg/kg, po by LC-MS/MS analysis; assay type: ADME, organism-based; parameters: dose 10 mg/kg, route oral; conditions: plasma; procedure, shortened: as §2
# [12] = Cmax in streptozotocin-induced C57BL/6J mouse diabetic neuropathy model at 10 mg/kg, po by LC-MS/MS analysis; assay type: ADME, organism-based; parameters: dose 10 mg/kg, route oral; conditions: in vivo; procedure, shortened: as §2
# [13] = Tmax in C57BL/6J mouse at 10 mg/kg, po by LC-MS/MS analysis; assay type: ADME, organism-based; parameters: dose 10 mg/kg, route oral; conditions: in vivo; procedure, shortened: as §2
# Mus musculus [14] = test: Neuroprotective activity in streptozotocin-induced C57BL/6J mouse diabetic neuropathy model assessed as prevention of motor neuron conduction velocity slowing at 10 to 100 mg/kg/day, po administered 6 days per week for 4 weeks; assay type: functional, organism-based; procedure, shortened: as §3
# DRG neuron [15] = test: Neuroprotective activity in Sprague-Dawley rat DRG neurons assessed as enhancement of neurite outgrowth at 0.01 to 1 uM after 24 hrs by confocal microscopic analysis; assay type: functional
# Procedure, shortened: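 DRG from adult male Sprague-Dawley rats dissociated; neurons cultured in defined Hams medium. Test agent incubated 24 h, then DIC images captured by confocal microscopy. Total neurite length per neuron measured morphometrically with a Weibel grid as crosspoints per cell, relative to control neurons of the same preparation. Mean ± SEM of 6 replicate cultures; one-way ANOVA with Tukey's post hoc test.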
# [16] = Permeability of the compound after 5 hrs by PAMPA; assay type: ADME; conditions: read-out: permeability
# Procedure, shortened: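 Precoated PAMPA plate warmed to room temperature. Donor: 25 μM compound in 5% DMSO/PBS; acceptor: 5% DMSO/PBS. Incubated 5 h at 25 °C in water bath. Donor and acceptor samples quantified by LC−MS/MS against calibration standards; mass retention also determined. Propranolol control.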
# [17] = Metabolic stability in mouse liver microsomes assessed as compound remaining at 2 uM after 1 hr by LC-MS/MS analysis; assay type: ADME, Microsome; conditions: read-out: Stability
# Procedure, shortened: (§4)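 2 μM compound incubated with mouse or human liver microsomes plus excess NADPH at 37 °C in a shaking water bath for 0 and 60 min (n = 6). Quenched with 2 volumes acetonitrile, centrifuged, supernatant diluted 1:1 with water, analysed by LC−MS/MS as % remaining. Propranolol control.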
# [18] = Metabolic stability in human liver microsomes assessed as compound remaining at 2 uM after 1 hr by LC-MS/MS analysis; assay type: ADME, Microsome; conditions: read-out: Stability; procedure, shortened: as §4
# DRG neuron [19] = test: Neuroprotective activity in Sprague-Dawley rat DRG neurons assessed as enhancement of neurite outgrowth up to 1 uM after 24 hrs by confocal microscopic analysis; assay type: functional; procedure, shortened: as §1
# Mus musculus [20] = test: Antidiabetic activity in streptozotocin-induced C57BL/6J mouse diabetic neuropathy model assessed as effect on weight loss at 1 to 10 mg/kg/day, po administered 6 days per week for 4 weeks; assay type: functional, organism-based; procedure, shortened: as §3
# Mus musculus [21] = test: Neuroprotective activity in streptozotocin-induced C57BL/6J mouse diabetic neuropathy model assessed as prevention of motor neuron conduction velocity slowing at 1 to 10 mg/kg/day, po administered 6 days per week for 4 weeks; assay type: functional, organism-based; procedure, shortened: as §3
# DRG neuron [22] = test: Neuroprotective activity in Sprague-Dawley rat DRG neurons assessed as enhancement of neurite outgrowth at 0.01 uM after 24 hrs by confocal microscopic analysis; assay type: functional; procedure, shortened: as §1
# Mus musculus [23] = test: Antidiabetic activity in streptozotocin-induced C57BL/6J mouse diabetic neuropathy model assessed as effect on hyperglycemia at 1 to 10 mg/kg/day, po administered 6 days per week for 4 weeks; assay type: functional, organism-based; procedure, shortened: as §3
compound,measurement,setting,value
COc1ccccc1OCC(O)CO (racemic) [GUAIFENESIN],Activity,DRG neuron [1],Active
same,AUC(0-t),[2],1.91 µM·h
same,Activity,Mus musculus [3],27.1 g
same,Cmax,[4],5.28 µM
same,Activity,Mus musculus [5],35.1 meter/s
same,Activity,Mus musculus [6],inactive
same,Activity,Mus musculus [7],inactive
same,Activity,Mus musculus [8],Non-toxic
same,Tmax,[9],4.98 min
same,Activity,DRG neuron [10],Active
same,AUC(0-t),[11],2.73 µM·h
same,Cmax,[12],5.27 µM
same,Tmax,[13],4.98 min
same,Activity,Mus musculus [14],Active
COc1ccccc1OC[C@@H](O)CF,Activity,DRG neuron [15],inactive
COc1ccccc1OC[C@@H](O)CO,Papp at 5 h,[16],8.2 ×10⁻⁶ cm/s
same,"remaining at 1 h, 2 µM",[17],92.9%
same,"remaining at 1 h, 2 µM",[18],94.8%
same,Activity,DRG neuron [15],inactive
COc1ccccc1NCC(O)CO (racemic),Activity,DRG neuron [19],inactive
COc1ccccc1OC[C@H](O)CO,Papp at 5 h,[16],6.3 ×10⁻⁶ cm/s
same,AUC(0-t),[2],0.746 µM·h
same,Cmax,[4],0.44 µM
same,Activity,Mus musculus [20],inactive
same,Activity,Mus musculus [21],Active
same,Activity,DRG neuron [22],Active
same,Tmax,[9],10 min
same,Activity,Mus musculus [23],inactive
same,"remaining at 1 h, 2 µM",[17],92.4%
same,AUC(0-t),[11],0.737 µM·h
same,"remaining at 1 h, 2 µM",[18],97.4%
same,Cmax,[12],0.741 µM
same,Tmax,[13],10 min
CCc1ccccc1OCC(O)CO (stereo not given),Activity,DRG neuron [15],inactive
Cc1ccccc1OCC(O)CO (racemic),Activity,DRG neuron [15],Active
